Experimental findings from ChEMBL document CHEMBL5344427, “Small Molecule Ligands of the BET-like Bromodomain, SmBRD3, Affect Schistosoma mansoni Survival, Oviposition, and Development” (J Med Chem, 2023) are described below.

Each structure is given as a SMILES string. Active and inactive are the calls of the source. The rule behind the calls is not given here.

For one data set, the system named is Schistosoma mansoni. Kind of data set: Binding affinity to Schistosoma mansoni BRD3 BD 1 and 2 assessed as thermal stability at 50 uM by DSF analysis.
Conditions: not given
An outline of the steps:
(§1)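 Differential scanning fluorimetry on recombinant SmBRD3(1,2) tandem construct or SmBRD3(2) single domain, compounds at 50 μM; ΔTm as mean of n = 3 with SD.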
Turning to `Cc1noc(C)c1-c1cc(O)cc(C(O)c2ccccc2)c1` (stereo not drawn), the outcome was Active.

On to `CC[C@@H]1C(=O)N(C)c2cnc(Nc3ccc(C(=O)NC4CCN(C)CC4)cc3OC)nc2N1C1CCCC1`, for which the outcome was Active.

Take `Cc1sc2c(c1C)C(c1ccc(Cl)cc1)=N[C@@H](CC(=O)OC(C)(C)C)c1nnc(C)n1-2`: the outcome was Active.

Consider `CC(=O)N1c2ccc(-c3ccc(C(=O)O)cc3)cc2[C@H](Nc2ccc(Cl)cc2)C[C@@H]1C`, for which the outcome was Active.

For a further data set, the system named is Schistosoma mansoni. Description: Binding affinity to Schistosoma mansoni BRD3 BD 2 by ITC analysis.
Conditions: not given
`CC(=O)N1c2ccc(-c3ccc(C(=O)O)cc3)cc2[C@@H](Nc2ccc3ccsc3c2)C[C@H]1C`: the result was inactive.

Take `Cc1noc(C)c1-c1cc(O)cc(C(O)c2ccc(F)cc2)c1` (stereo not drawn): the result was inactive.

Consider `Cc1noc(C)c1-c1cc(O)cc(C(O)c2ccccc2)c1` (stereo not drawn), for which the result was inactive.

Take `Cc1noc(C)c1-c1cc(O)cc(C(O)c2cccnc2)c1` (stereo not drawn): the result was inactive.

On to `Cc1sc2c(c1C)C(c1ccc(Cl)cc1)=N[C@@H](CC(=O)OC(C)(C)C)c1nnc(C)n1-2`, for which the outcome was inactive.

As to `CC(=O)Oc1cc(-c2c(C)noc2C)cc(C(O)c2ccccc2)c1` (stereo not drawn), the outcome was inactive.

For a further data set, the system named is Schistosoma mansoni. Kind of data set: Antiparasitic activity against Schistosoma mansoni assessed as inhibition of miracidia to sporocyst transformation at 0.5 to 25 uM incubated for 48 hrs by enumeration method. The data set is classed as functional, organism-based. The conditions noted are these: dose 0.5-25 µM. The method in brief: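 Miracidia hatched from eggs, washed in Chernin's balanced salt solution, 15–25 per well. Exposed to 0.5, 2.0, 5.0, 10 and 25 μM final in 1% DMSO, 48 h at 26 °C in the dark. Dead, partially and fully transformed parasites counted as % of population. Three independent experiments, two technical replicates each; CBSS/1% DMSO negative control.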
For `CCOC(=O)c1ccc(-c2ccc3c(c2)[C@@H](Nc2ccc4ccsc4c2)C[C@@H](C)N3C(C)=O)cc1`, the inhibition result is “Active”.

For `Cc1noc(C)c1-c1cc(O)cc(C(O)c2ccc(F)cc2)c1` (stereo not drawn), the inhibition result is “inactive”.

For the compound `Cc1sc2c(c1C)C(c1ccc(Cl)cc1)=N[C@@H](CC(=O)OC(C)(C)C)c1nnc(C)n1-2`, the inhibition entry was “Active”.

Turning to `CC(=O)Oc1cc(-c2c(C)noc2C)cc(C(O)c2ccccc2)c1` (stereo not drawn), the inhibition result is “inactive”.

The next data set has as its system Schistosoma mansoni. Description: Antiparasitic activity against Schistosoma mansoni adult worms assessed as lethality at 20 uM incubated for 72 hrs. It counts as functional, organism-based.
Conditions: not given
On to `CCOC(=O)c1ccc(-c2ccc3c(c2)[C@H](Nc2ccc4ncsc4c2)C[C@H](C)N3C(C)=O)cc1`, for which the outcome was inactive.

In the case of `CC(=O)N1c2ccc(-c3ccc(C(=O)O)cc3)cc2[C@H](Nc2ccc3sccc3c2)C[C@@H]1C`, the result was inactive.

Take `CCOC(=O)c1ccc(-c2ccc3c(c2)[C@@H](Nc2ccc4ccsc4c2)C[C@@H](C)N3C(C)=O)cc1`: the result was inactive.

`CC(=O)N1c2ccc(-c3ccc(C(=O)O)cc3)cc2[C@@H](Nc2ccc3ccsc3c2)C[C@H]1C`: the result was inactive.

As to `Cc1noc(C)c1-c1cc(O)cc(C(O)c2ccc(F)cc2)c1` (stereo not drawn), the outcome was inactive.

For `Cc1noc(C)c1-c1cc(O)cc(C(O)c2ccccc2)c1` (stereo not drawn), the outcome was inactive.

`Cc1noc(C)c1-c1cc(O)cc(C(O)c2cccnc2)c1` (stereo not drawn): the result was inactive.

Turning to `Cc1sc2c(c1C)C(c1ccc(Cl)cc1)=N[C@@H](CC(=O)OC(C)(C)C)c1nnc(C)n1-2`, the result was inactive.

In the case of `CC(=O)Oc1cc(-c2c(C)noc2C)cc(C(O)c2ccccc2)c1` (stereo not drawn), the outcome was inactive.

For `CC(=O)N1c2ccc(-c3ccc(C(=O)O)cc3)cc2[C@H](Nc2ccc(Cl)cc2)C[C@@H]1C`, the result was inactive.

Target in the next data set: not listed separately
Description: Binding affinity to Schistosoma mansoni BRD3 BD 1 and 2 assessed as dissociation constant by ITC analysis.
Conditions: not given
`Cc1sc2c(c1C)C(c1ccc(Cl)cc1)=N[C@@H](CC(=O)OC(C)(C)C)c1nnc(C)n1-2`: the Kd turned out to be 445 nM and the pKd is recorded as 6.4.

The subject of the next data set is Schistosoma mansoni. Kind of data set: Antiparasitic activity against Schistosoma mansoni assessed as effect on schistosomula phenotype at 10 to 20 uM incubated for 72 hrs by high content imaging analysis. It counts as functional, organism-based. The conditions noted are these: dose 10-20 µM. The method in brief: (§2)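 Schistosomula from mechanically transformed cercariae, 120/well, dosed from 10 mM DMSO stock at 20 and 10 μM final in duplicate (0.625% DMSO), ≥4 independent screens (Z′ >0.35). Auranofin 10 μM positive and DMSO negative controls. Phenotype and motility read by high content imaging after 72 h.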
In the case of `CCOC(=O)c1ccc(-c2ccc3c(c2)[C@@H](Nc2ccc4ccsc4c2)C[C@@H](C)N3C(C)=O)cc1`, the outcome was inactive.

On to `CC(=O)N1c2ccc(-c3ccc(C(=O)O)cc3)cc2[C@@H](Nc2ccc3ccsc3c2)C[C@H]1C`, for which the outcome was inactive.

As to `CC(=O)Oc1cc(-c2c(C)noc2C)cc(C(O)c2ccccc2)c1` (stereo not drawn), the result was Active.

Test system in the next data set: not listed separately
Description: Prodrug conversion in Schistosoma mansoni adult worms assessed as 3-(3,5-dimethylisoxazol-4-yl)-5-(hydroxy(phenyl)methyl)phenol metabolite formation at 20 uM incubated for 24 hrs followed by compound washout thrice and subsequent addition of fresh medium without compound by LC-MS analysis. It counts as ADME.
Conditions: not given
With `CC(=O)Oc1cc(-c2c(C)noc2C)cc(C(O)c2ccccc2)c1` (stereo not drawn), the Drug metabolism result is reported as “Metabolite_Detected”.

Another data set has as its system Schistosoma mansoni. Kind of data set: Binding affinity to Schistosoma mansoni BRD3 BD 2 assessed as thermal stability at 50 uM by DSF analysis.
Conditions: not given
The method in brief:
as §1
In the case of `Cc1noc(C)c1-c1cc(O)cc(C(O)c2ccccc2)c1` (stereo not drawn), the result was inactive.

For `CC[C@@H]1C(=O)N(C)c2cnc(Nc3ccc(C(=O)NC4CCN(C)CC4)cc3OC)nc2N1C1CCCC1`, the result was Active.

For the compound `Cc1sc2c(c1C)C(c1ccc(Cl)cc1)=N[C@@H](CC(=O)OC(C)(C)C)c1nnc(C)n1-2`, the result was inactive.

Regarding `CC(=O)N1c2ccc(-c3ccc(C(=O)O)cc3)cc2[C@H](Nc2ccc(Cl)cc2)C[C@@H]1C`, the result was Active.

A further data set concerns Schistosoma mansoni. Description: Binding affinity to Schistosoma mansoni BRD3 BD 1 assessed as thermal stability at 50 uM by DSF analysis.
Conditions: not given
Regarding `Cc1noc(C)c1-c1cc(O)cc(C(O)c2ccccc2)c1` (stereo not drawn), the result was Active.

`Cc1sc2c(c1C)C(c1ccc(Cl)cc1)=N[C@@H](CC(=O)OC(C)(C)C)c1nnc(C)n1-2`: the result was Active.

Another data set deals with Schistosoma mansoni. Description: Antiparasitic activity against Schistosoma mansoni adult worms assessed as reduction in worm pairing at 20 uM incubated for 72 hrs by imaging analysis. The data set is classed as functional, organism-based.
Conditions: not given
The method in brief: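 Adult worm pairs perfused from TO mice infected percutaneously 7 weeks earlier with 180 cercariae; 1 pair/well in duplicate, dosed at 20 μM in 0.2% DMSO for 72 h. Motility scored by digital image processing (WormassayGP2); in vitro laid eggs counted and pairing noted. DMSO negative and praziquantel positive controls; n = 2 independent screens, 2 technical replicates each.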
As to `CCOC(=O)c1ccc(-c2ccc3c(c2)[C@@H](Nc2ccc4ccsc4c2)C[C@@H](C)N3C(C)=O)cc1`, the outcome was inactive.

Target in another data set: not listed separately
Description: Binding affinity to Schistosoma mansoni BRD3 BD 2 assessed as dissociation constant by ITC analysis.
Conditions: not given
As to `CCOC(=O)c1ccc(-c2ccc3c(c2)[C@H](Nc2ccc4ncsc4c2)C[C@H](C)N3C(C)=O)cc1`, the Kd came to 1180 nM.

Take `CC(=O)N1c2ccc(-c3ccc(C(=O)O)cc3)cc2[C@H](Nc2ccc3sccc3c2)C[C@@H]1C`: the pKd was determined as 6.3.

As for `CC(=O)N1c2ccc(-c3ccc(C(=O)O)cc3)cc2[C@H](Nc2ccc(Cl)cc2)C[C@@H]1C`, the pKd was found to be 5.7.

The next data set has as its system Schistosoma mansoni. Description: Antiparasitic activity against Schistosoma mansoni assessed as effect on schistosomula motility at 10 to 20 uM incubated for 72 hrs by high content imaging analysis. The conditions noted are these: dose 10-20 µM. The data set is classed as functional, organism-based. The method in brief: as §2
Regarding `CCOC(=O)c1ccc(-c2ccc3c(c2)[C@@H](Nc2ccc4ccsc4c2)C[C@@H](C)N3C(C)=O)cc1`, the result was inactive.

As for `CC(=O)N1c2ccc(-c3ccc(C(=O)O)cc3)cc2[C@@H](Nc2ccc3ccsc3c2)C[C@H]1C`, the outcome was inactive.

For the compound `CC(=O)Oc1cc(-c2c(C)noc2C)cc(C(O)c2ccccc2)c1` (stereo not drawn), the result was Active.
